Converted amounts (≈) assume the structure as drawn.
Legend:
[1] = Partition coefficient, log K of the compound in n-hexane/methyl tert-butylether/acetonitrile 10:1:10 solvent system by HSCCC/EECCC analysis; format: physicochemical
In short: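 K values derived from volumetric measurements of the HSCCC run. Fraction collection began 1 h after loading at 4 min (6 mL) per fraction. Elution ran 5 h, then sweep elution and extrusion of the stationary phase for another 5 h, giving 160 TLC-monitored fractions.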

[2] = tested on: Mycobacterium tuberculosis; experiment: Antimicrobial activity against Mycobacterium tuberculosis H37Rv by BACTEC radiometric assay; format: functional
[3] = tested on: Mycobacterium tuberculosis; experiment: Antimicrobial activity against Mycobacterium tuberculosis H37Rv assessed as growth inhibition by gaseous contact assay relative to control; format: functional
In short: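 Gaseous contact (microatmosphere) assay. Virulent pan-sensitive M.tb H37Rv (ATCC 27294) frozen stocks were diluted so 100 μL gave 200−400 colonies on Middlebrook 7H11 agar, then dried 4−5 h at room temperature. 5 μL of sample in EtOAc (100 mg/mL) went on a filter disk in the inverted lid (≈70 cm3 headspace). Plates were sealed, held at 37 °C, cfu counted at 21 days, and % inhibition calculated.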

CC(=O)OCCC(C)CCC=C(C)C (centres undefined) [CITRONELLYL ACETATE]
log K [1]: 1.55

CC1=C[C@@H]2C(=C(C)CC[C@H]2C(C)C)CC1 [(+)-DELTA-CADINENE]
log K [1]: 2.98

C=CC(C)(O)CCC=C(C)C (centres undefined) [LINALOOL]
log K [1]: 0.74

C=C1CC[C@@H]2[C@H]([C@@H]3[C@H](C)CC[C@H]13)C2(C)C
log K [1]: 2.98

CC12CCCCC1=CC(=O)CC2 (centres undefined)
log K [1]: 1.55

C=C(C)[C@@H]1CC[C@@H](C)C[C@H]1OC(C)=O
log K [1]: 1.55

C=C1CC/C=C(\C)CC[C@@H]2[C@@H]1CC2(C)C [BETA-CARYOPHYLLENE]
log K [1]: 2.98

C[C@@H]1CC[C@@H](C(C)(C)O)C(O)C1 (some centres undefined)
log K [1]: 0.87

CC(C)=CCC/C(C)=C/CC/C(C)=C/CC/C(C)=C/CO [GERANYLGERANIOL]
log K [1]: 1.6

CC(C)=CCC/C(C)=C/CO [GERANIOL]
MIC [2]: 64 µg/mL (≈ 415 µM)

CC1=CC[C@H]2C(C)=CC[C@@H](C(C)C)[C@@H]2C1
log K [1]: 2.98

CC1=C[C@H]2[C@H](C(C)C)CC[C@@H](C)[C@]2(O)CC1
log K [1]: 1.8

Cc1cc(C(C)(C)C)cc(C(C)(C)C)c1O
log K [1]: 1.79

C[C@H]1CC[C@@H]2[C@H]1[C@@H]1[C@H](CC[C@]2(C)O)C1(C)C
log K [1]: 1.18

CC(C)=CCC/C(C)=C\CO [NEROL]
MIC [2]: 128 µg/mL (≈ 830 µM)

CC(C)=CCC/C(C)=C/CC/C(C)=C/CO [FARNESOL]
MIC [2]: 8 µg/mL (≈ 36 µM)
log K [1]: 1.79

C=C(C)[C@H]1CC[C@@H](C)C[C@H]1O (relative stereo)
log K [1]: 2.98

C=C1CCC[C@]2(C)CC[C@@H](C(C)(C)O)C[C@@H]12 [BETA-EUDESMOL]
log K [1]: 1.6

CC1=C[C@@H]2[C@@H](CC1)[C@@](C)(O)CC[C@H]2C(C)C [T-CADINOL]
log K [1]: 1.55

CC1=CCC[C@]2(C)CC[C@@H](C(C)(C)O)C[C@@H]12
log K [1]: 1.8

CC(C)=CCC/C(C)=C/CC/C(C)=C/C=O
log K [1]: 1.79

C=C1CCCC(C)(C)[C@H]2C=C(C)CC[C@@H]12
log K [1]: 1.6

CC1(C)C[C@H]2[C@H]1CC[C@]1(C)CCC[C@@]2(O)C1
log K [1]: 1.6

C[C@@H]1CC[C@@H]2[C@@H]1[C@H]1[C@@H](CC[C@@]2(C)O)C1(C)C [GLOBULOL]
log K [1]: 1.79

CC(C)=CCC[C@H](C)CC=O [(-)-CITRONELLAL]
growth inhibition (GI) [3]: 18%
log K [1]: 1.02

CC1=CC[C@@H](C(C)(C)O)CC1 [ALPHA-TERPINEOL]
log K [1]: 0.82

C=C(C)[C@@H]1CC[C@@H](C)C[C@H]1O [ISOPULEGOL]
growth inhibition (GI) [3]: 64%
log K [1]: 0.87

C/C1=C\CC(C)(C)/C=C/C[C@@]2(C)O[C@@H]2CC1
log K [1]: 1.55

CC(C)=CCCC(C)CCO (centres undefined) [CITRONELLOL]
MIC [2]: 64 µg/mL (≈ 410 µM)
growth inhibition (GI) [3]: 100%
log K [1]: 0.69

C[C@@H]1CC[C@H]2[C@@H]1[C@H]1[C@@H](CC[C@]2(C)O)C1(C)C
log K [1]: 1.55

C=C(C)[C@H]1CC[C@H](C)C[C@H]1O (relative stereo)
log K [1]: 0.82

C=C(C)[C@@H]1CC[C@@]2(C)CCCC(=C)[C@@H]2C1 [BETA-SELINENE]
log K [1]: 1.79

CC12CCC(CC1)C(C)(C)O2 [EUCALYPTOL]
growth inhibition (GI) [3]: 0%

C=C1CC[C@@H]2[C@H]([C@H]3[C@H]1CC[C@]3(C)O)C2(C)C [SPATHULENOL]
log K [1]: 1.18

Source: ChEMBL document CHEMBL3120053, “Airborne antituberculosis activity of Eucalyptus citriodora essential oil” (J Nat Prod, 2014)
